B2AR ag: human beta-2 adrenergic receptor agonism by FAP; response, % (test concentration not listed); Am2.2-beta2AR cells, FAP receptor internalization, flow cytometry; P07550; hit rate 0.43% among 340,000;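 active means response above a set limit, near 3 SD of response in nonfluorescent compounds, cut at about 42% in these data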
Target sequence (P07550 whole entry, looked up): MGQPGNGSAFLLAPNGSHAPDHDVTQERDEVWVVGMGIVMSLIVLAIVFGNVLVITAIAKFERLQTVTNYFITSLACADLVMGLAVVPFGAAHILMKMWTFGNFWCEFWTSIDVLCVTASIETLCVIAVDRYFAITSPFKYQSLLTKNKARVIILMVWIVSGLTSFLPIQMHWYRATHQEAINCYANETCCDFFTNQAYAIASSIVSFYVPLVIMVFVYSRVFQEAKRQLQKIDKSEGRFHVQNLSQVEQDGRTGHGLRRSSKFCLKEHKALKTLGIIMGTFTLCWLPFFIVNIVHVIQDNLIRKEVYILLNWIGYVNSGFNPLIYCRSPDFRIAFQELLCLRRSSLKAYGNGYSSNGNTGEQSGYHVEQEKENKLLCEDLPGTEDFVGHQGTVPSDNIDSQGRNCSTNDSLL
MC4R ag barr: agonists of human melanocortin 4 receptor (MC4R) beta-arrestin. P32245. U2OS MC4R beta-arrestin complementation, luminescence; percent of melanotan II response, DMSO zero. activation, % at 8.9 µM. hit rate 0.98% among 360,000. AID 540308;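 active means activation above a per-plate cutoff, the mean activation of sample wells on that plate plus 3 SD, cut at about 8% in these data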
PfG6PD inh: PfG6PD (Plasmodium falciparum) enzyme inhibition; PfGluPho enzyme, NADPH resazurin-diaphorase fluorescence; inhibition, % at 20 µM; hit rate 0.78% among 350,000;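 active means inhibition reaching at least a set limit at 20 µM in the primary screen, cut at about 59% in these data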;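 further: 0% = DMSO wells with substrate and 100% = DMSO wells lacking glucose-6-phosphate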
MC4R antagonist: human MC4R antagonism in cAMP assay. P32245. hit rate 0.48% among 360,000. AID 540295. inhibition, % at 6.5 µM. MC4R-expressing cells, MTII-stimulated cAMP, LANCE TR-FRET;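 active means inhibition above its plate's cutoff, the mean of tested wells on that plate plus 3 SD, cut at about 29% in these data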;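 further: 0% = Melanotan II alone and 100% = Melanotan II plus saturating MCL0020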
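system = U2OS cells with stable human MC4R expression | also added = Melanotan II challenge after compound preincubation | dosing = one concentration, 6.5 µM nominal | incubation = compound 30 min, challenge 1 h, detection 1 h | measured by = TR-FRET with Eu-cAMP and labeled anti-cAMP, 671 nm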
ABHD5-PLIN5 inh: ABHD5-PLIN5 protein interaction inhibition. Split G. princeps luciferase complementation, luminescence, 4 h. inhibition, % at 4 µM. hit rate 0.78% among 360,000. AID 602281;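 active means inhibition above the mean inhibition across every tested compound plus 3 SD, cut at about 22% in these data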;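 further: 0% = DMSO only wells and the 100% control is not disclosed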
PfGluPho conf: PfG6PD inhibition, single-dose confirmed; shares compounds with PfG6PD inh; recombinant PfGluPho, NADPH-diaphorase-resazurin fluorescence; inhibition, % at 20 µM; hit rate 34% among 2,400;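 active means inhibition of at least 50% at 20 µM in any single replicate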;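 further: 0% = DMSO with substrate and 100% = DMSO lacking glucose-6-phosphate substrate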
Diaph ctr 10uM: diaphorase inhibition or oxidation at 10 uM NADPH | hit rate 39% among 820 | AID 504862 | shares compounds with PfG6PD inh | inhibition, % at 20 µM | diaphorase-coupled resazurin reduction, fluorescence, NADPH 10 uM;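 active means average inhibition reaching 50% or more with the compound at 20 µM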;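 further: resorufin red fluorescence formed as diaphorase reduces resazurin using NADPH; 0% = DMSO with enzyme and 100% = DMSO without enzyme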
Diaphorase 30uM: diaphorase inhibition or oxidation at 30 uM NADPH; shares compounds with PfG6PD inh; Diaphorase/resazurin coupled assay, resorufin fluorescence; inhibition, % at 20 µM; hit rate 29% among 820; AID 504863;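 active means inhibition averaging 50% or more, tested at 20 µM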;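 further: 0% = DMSO with enzyme and 100% = DMSO wells lacking diaphorase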
Starred values were filed as active, the others as inactive; x = no result given. The list is not random: actives were taken first. Their share in the collection is about 3%.

SMILES	B2AR ag	MC4R ag barr	PfG6PD inh	MC4R antagonist	ABHD5-PLIN5 inh	PfGluPho conf	others
COc1ccc(/C=C/c2c([N+](=O)[O-])c(=O)n(C)c(=O)n2C)cc1OC	9.9	2.0	-2.3	19.5	-6.0	x
O=C(Nc1ccc(N2CCN(c3ccc(C(F)(F)F)cn3)CC2)nc1)c1cccs1	-10.4	1.1	3.0	-1.0	-4.5	x
O=C(NCCCn1ccnc1)c1sc2cc([N+](=O)[O-])ccc2c1Cl	x	-2.3	8.3	-3.2	5.5	x
CCOC(=O)c1sc(NC(=O)c2cc(-c3ccc(C)cc3)nc3ccccc23)c(C#N)c1C	18.6	-2.0	55.4	2.4	-0.3	x
CCOC(=O)c1cnc2ccc(C(=O)OC)cc2c1NCCN1CCOCC1	2.8	-1.6	71.2*	13.3	-7.1	16.1
COc1ccc(OC)c(CCNC(=O)c2ccc(CS(=O)Cc3ccc(Cl)cc3)o2)c1 (centres undefined)	-10.3	-2.6	3.3	1.8	-4.0	x
Cc1cccc(NC(=O)CSc2c3c(nc4ccccc24)CCC3)n1	-5.3	-2.3	3.2	10.3	0.6	x
CCOC(=O)c1c(NC(=O)C(Sc2ccccc2)c2ccccc2)sc(C(=O)N(C)C)c1C (centres undefined)	1.6	-0.3	78.7*	2.1	-5.4	0.3
Cc1cc(C(=O)CSc2nnc(-c3ccco3)o2)c(C)n1-c1ccc2c(c1)OCCO2	-0.3	-0.8	75.1*	1.5	2.1	36.0
CSc1nc(-c2ccccc2)c(C#N)c(=O)[nH]1	0.7	1.5	-25.0	21.4	1.6	x
COc1cc(/C=C2\C(=N)N3N=C(S(C)(=O)=O)SC3=NC2=O)cc(OC)c1OCCOc1ccc(C)cc1	2.0	-1.8	-19.5	17.1	9.2	x
CCOC(=O)C(C)On1c(-c2ccc(Cl)cc2)nc2ccc([N+](=O)[O-])cc21 (centres undefined)	12.2	1.3	75.8*	0.5	-9.9	8.5
CCOc1ccc(C(=O)CCC(=O)N2CCN(c3ccc(O)cc3)CC2)cc1	3.6	-1.7	66.8*	-0.6	-3.6	2.7
Cc1cccc(C(=O)Nc2scc(-c3ccc(Br)cc3)c2C(=O)O)c1	-4.5	-1.6	51.6	1.1	-12.8	x
C[C@@H]1ON(C)[C@H]2C[C@H]3c4[nH]c5ccc(-c6ccc7c(c6)OCO7)cc5c4CCN3C(=O)[C@@H]12	x	-1.9	76.2*	12.1	2.4	44.2
c1csc(-c2nn3c(C4COc5ccccc5O4)nnc3s2)c1 (centres undefined)	-6.3	1.6	59.2*	-25.8	5.1	8.6
Cc1ccc(S(=O)(=O)c2cc3c(=O)n4ccccc4nc3n(Cc3ccco3)c2=N)cc1C	x	x	-3.1	x	x	x
O=C(CC(=O)N/N=C/c1ccccc1)NCc1ccccc1	0.5	-2.2	107.4*	9.0	2.4	71.7*	Diaph ctr 10uM=67.3*;Diaphorase 30uM=67.2*
Cc1ccsc1CNC12CC3CC(CC(C3)C1)C2	-8.7	-1.3	9.3	1.1	-0.8	x
Cc1c(C)n(C)c2ccc(C(=O)Nc3cccc4ccccc34)cc12	6.4	-1.3	29.4	-3.7	-2.5	x
CCOC(=O)c1ccc(S(=O)(=O)Nc2cc(S(=O)(=O)N3CCOCC3)ccc2O)cc1	2.5	-0.4	59.9*	3.0	-3.6	9.7
CC(=O)c1cccc(OCC(=O)c2cc(C)n(-c3cc(C)on3)c2C)c1	-3.1	-0.3	116.6*	0.5	-3.9	61.6*	Diaph ctr 10uM=61.8*;Diaphorase 30uM=54.7*
CC1(C(=O)NCc2ccc(F)cc2)Oc2ccccc2NC1=O (centres undefined)	6.1	-1.3	-5.4	11.6	-2.5	x
NC(=O)c1ccc(N2CCN(c3ccc(O)cc3)CC2)c([N+](=O)[O-])c1	1.6	-3.5	66.0*	3.3	10.5	22.5
COc1cccc(-c2[nH]nc3c2C(c2ccsc2)C(C#N)=C(N)O3)c1 (centres undefined)	-0.4	-2.0	60.6*	-1.0	-43.7	34.4
O=C(CCC(=O)Nc1ccccc1Cl)N/N=C/c1ccccc1	-6.3	-1.4	104.6*	-4.7	-11.2	81.0*	Diaph ctr 10uM=69.0*;Diaphorase 30uM=47.5
COc1cccc(NC(=O)c2cnn(-c3ccccc3)c2C)c1	0.8	1.6	63.4*	3.7	-2.3	22.1
